How the values were obtained:
Assay type in all cases: functional
MDA-MB-231 = assay: Cytotoxicity against human MDA-MB-231 cells by SRB method
How it was run: (§1)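 Human tumour lines (breast MDA-MB-231, lung A-549, colon HT-29) seeded in 96-well plates and left 24 h, then given vehicle or compound at 10 to 0.0026 µg/mL (10 dilutions) for 72 h. Read-out by SRB: PBS washes, 1% glutaraldehyde fix 15 min, 0.4% SRB in 1% acetic acid 30 min RT, dye extracted into 10 mM Tris base, A490. A time-zero plate was read before treatment.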

A549 = assay: Cytotoxicity against human A549 cells by SRB method; how it was run: as §1
HT-29 = assay: Cytotoxicity against human HT29 cells by SRB method; details: for CC50: read-out: LC50 (the source's name); how it was run: as §1
[1] = read-out: LC50 (the source's name)

Work on `COc1c(C)c(O)c2c(c1O)[C@@H]1C3=Cc4c(OC(C)=O)c(C)c5c(c4[C@H](COCc4ccccc4)N3[C@@H](C#N)[C@H](C2=O)N1C)OCO5` yielded a GI50 (MDA-MB-231) of 5.63 µM, a GI50 (A549) of 6.57 µM and a GI50 (HT-29) of 4.06 µM. The TGI (HT-29) was 6.72 µM and the CC50 (HT-29) was 14.5 µM.

`C/C=C(/C)C(=O)OC[C@H]1c2c(c(OC(C)=O)c(C)c3c2OCO3)C=C2[C@H]3c4c(O)c(OC)c(C)c(O)c4C(=O)[C@@H](C(=O)N21)N3C` gave a GI50 (MDA-MB-231) of 14 µM, a GI50 (A549) of 7.73 µM and a GI50 (HT-29) of 11.1 µM.

For `COc1c(C)cc2c(c1OCc1ccccc1)[C@@H]1C3=Cc4c(OC(C)=O)c(C)c(OC)c(OC)c4[C@H](COCc4ccccc4)N3[C@@H](C#N)[C@H](C2)N1C`, the GI50 (MDA-MB-231) was 0.26 µM, the TGI (MDA-MB-231) was 0.35 µM and the CC50 (MDA-MB-231; [1]) was 0.48 µM. It also gave a GI50 (A549) of 0.24 µM, a TGI (A549) of 0.3 µM and a CC50 (A549; [1]) of 0.41 µM. For the same compound, the GI50 (HT-29) was 0.2 µM, the TGI (HT-29) was 0.26 µM and the CC50 (HT-29) was 0.36 µM.

In the case of `C/C=C(/C)C(=O)OC[C@H]1C2=C(C=C3[C@H]4c5c(O)c(OC)c(C)c(O)c5C(=O)[C@@H](C(=O)N31)N4C)C(=O)C(C)=C(OC)C2=O` [CRIBROSTATIN 5], the GI50 (MDA-MB-231) is reported as 4.49 µM, the GI50 (A549) is reported as 7.09 µM and the TGI (A549) is reported as 11.6 µM. For the same compound, the GI50 (HT-29) was 6.74 µM and the TGI (HT-29) was 7.43 µM.
